# Results taken from ChEMBL document CHEMBL1921722, “In vitro and in vivo evaluation of select kahalalide F analogs with antitumor and antifungal activities” (Bioorg Med Chem, 2011).
# Activity calls are given as the source filed them.
# Experiments:
# [1] = tested on: NCI-H226; test: Cytotoxicity against human NCI-H226 cells assessed as cell growth at 8 nM by sulforhodamine B assay relative to control; format: functional; conditions: read-out: Activity
# [2] = tested on: OVCAR-8; test: Cytotoxicity against human OVCAR8 cells assessed as cell growth at 800 nM by sulforhodamine B assay relative to control; format: functional; conditions: read-out: Activity
# [3] = tested on: OVCAR-5; test: Cytotoxicity against human OVCAR5 cells assessed as cell growth at 8 uM by sulforhodamine B assay relative to control; format: functional; conditions: read-out: Activity
# [4] = tested on: NCI-H460; test: Cytotoxicity against human NCI-H460 cells assessed as cell growth at 80 uM by sulforhodamine B assay relative to control; format: functional; conditions: read-out: Activity
# [5] = tested on: SNB-19; test: Cytotoxicity against human SNB19 cells by sulforhodamine B assay; format: functional; conditions: for TGI: read-out: pTGI (converted)
# Procedure, shortened: (§1)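 NCI Developmental Therapeutics Program 60-cell-line human tumor panel screen, run at NCI. A single-concentration pre-screen was followed by a five-concentration dose-response in 10-fold steps. GI50 is the concentration that reduces growth of treated cells to half that of untreated control cells. TGI is the concentration that completely halts growth.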
# [6] = tested on: COLO 205; test: Cytotoxicity against human COLO205 cells assessed as cell growth at 8 uM by sulforhodamine B assay relative to control; format: functional; conditions: read-out: Activity
# Procedure, shortened: (§2)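 Run at NCI in the DTP 60-cell-line human tumor panel by standard procedure. Compounds were first screened at a single concentration, then tested at five tenfold-spaced concentrations. GI50 is the concentration reducing treated-cell growth to half that of untreated controls; TGI is the concentration completely halting growth.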
# [7] = tested on: SW-620; test: Cytotoxicity against human SW620 cells by sulforhodamine B assay; format: functional; conditions: for TGI: read-out: pTGI (converted); procedure, shortened: as §1
# [8] = tested on: UACC-257; test: Cytotoxicity against human UACC257 cells by sulforhodamine B assay; format: functional; procedure, shortened: as §1
# [9] = tested on: LOX IMVI; test: Antitumor activity against human LOXIMVI cells xenografted in mouse assessed as tumor cell killing at 4.7 mg/kg, ip qd for 4 days by MTT assay; format: functional, organism-based; design: dose 4.7 mg/kg
# Procedure, shortened: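 Hollow-fiber assay in mice. Tumor lines were grown in RPMI-1640 with 10% FBS and 2 mM glutamine. Cells at 2 × 10^6 cells/ml were loaded into 1 mm PVDF fibers (500,000 Da cutoff), heat-sealed at 2 cm and held 24–48 h at 37 °C, 5% CO2 before implantation. Compound was given IP. Fibers were collected the day after the fourth treatment for MTT (OD 540 nm, group means). A ≥50% cut in percent net growth versus vehicle counted as positive.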
# [10] = tested on: MOLT-4; test: Cytotoxicity against human MOLT4 cells assessed as cell growth at 80 uM by sulforhodamine B assay relative to control; format: functional; conditions: read-out: Activity
# [11] = tested on: K562; test: Cytotoxicity against human K562 cells assessed as cell growth at 80 uM by sulforhodamine B assay relative to control; format: functional; conditions: read-out: Activity
# [12] = tested on: Malme-3M; test: Cytotoxicity against human MALME-3M cells assessed as cell growth at 8 uM by sulforhodamine B assay relative to control; format: functional; conditions: read-out: Activity
# [13] = tested on: HOP-92; test: Cytotoxicity against human HOP92 cells assessed as cell growth at 8 nM by sulforhodamine B assay relative to control; format: functional; conditions: read-out: Activity
# [14] = tested on: EKVX; test: Cytotoxicity against human EKVX cells by sulforhodamine B assay; format: functional; conditions: for TGI: read-out: pTGI (converted)
# Procedure, shortened: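 Run by the NCI Developmental Therapeutics Program on its 60-line human tumour cell panel using the standard procedure. Compounds went through a single-concentration prescreen first, and those active by NCI criteria went on to a five-concentration growth-inhibition test. GI50 is the concentration that cuts growth of treated cells to half that of untreated control cells.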
# [15] = tested on: OVCAR-3; test: Cytotoxicity against human OVCAR3 cells assessed as cell growth at 80 uM by sulforhodamine B assay relative to control; format: functional; conditions: read-out: Activity
# [16] = tested on: HCT-116; test: Cytotoxicity against human HCT116 cells assessed as cell growth at 8 nM by sulforhodamine B assay relative to control; format: functional; conditions: read-out: Activity
# [17] = tested on: SN12C; test: Cytotoxicity against human SN12C cells assessed as cell growth at 8 uM by sulforhodamine B assay relative to control; format: functional; conditions: read-out: Activity
# [18] = tested on: NCI-H460; test: Cytotoxicity against human NCI-H460 cells assessed as cell growth at 8 nM by sulforhodamine B assay relative to control; format: functional; conditions: read-out: Activity
# [19] = tested on: NCI-H522; test: Cytotoxicity against human NCI-H522 cells assessed as cell growth at 80 nM by sulforhodamine B assay relative to control; format: functional; conditions: read-out: Activity
# [20] = tested on: COLO 205; test: Cytotoxicity against human COLO205 cells assessed as cell growth at 80 uM by sulforhodamine B assay relative to control; format: functional; conditions: read-out: Activity; procedure, shortened: as §2
# [21] = tested on: MDA-MB-435; test: Cytotoxicity against human MDA-MB-435 cells assessed as cell growth at 80 nM by sulforhodamine B assay relative to control; format: functional; conditions: read-out: Activity
# [22] = tested on: SK-MEL-28; test: Cytotoxicity against human SK-MEL-28 cells assessed as cell growth at 80 uM by sulforhodamine B assay relative to control; format: functional; conditions: read-out: Activity
# [23] = tested on: SK-MEL-5; test: Cytotoxicity against human SK-MEL-5 cells by sulforhodamine B assay; format: functional; conditions: for TGI: read-out: pTGI (converted); procedure, shortened: as §1
# [24] = tested on: NCI-H522; test: Cytotoxicity against human NCI-H522 cells by sulforhodamine B assay; format: functional; conditions: for TGI: read-out: pTGI (converted); procedure, shortened: as §1
# [25] = tested on: COLO 205; test: Cytotoxicity against human COLO205 cells by sulforhodamine B assay; format: functional; procedure, shortened: as §2
# [26] = tested on: SK-MEL-5; test: Cytotoxicity against human SK-MEL-5 cells assessed as cell growth at 80 nM by sulforhodamine B assay relative to control; format: functional; conditions: read-out: Activity
# [27] = tested on: SW-620; test: Cytotoxicity against human SW620 cells assessed as cell growth at 8 nM by sulforhodamine B assay relative to control; format: functional; conditions: read-out: Activity
# [28] = tested on: OVCAR-5; test: Cytotoxicity against human OVCAR5 cells assessed as cell growth at 800 nM by sulforhodamine B assay relative to control; format: functional; conditions: read-out: Activity
# [29] = tested on: UO-31; test: Cytotoxicity against human UO31 cells assessed as cell growth at 80 nM by sulforhodamine B assay relative to control; format: functional; conditions: read-out: Activity
# [30] = tested on: SF-295; test: Cytotoxicity against human SF295 cells assessed as cell growth at 80 nM by sulforhodamine B assay relative to control; format: functional; conditions: read-out: Activity
# [31] = tested on: TK-10; test: Cytotoxicity against human TK10 cells assessed as cell growth at 8 nM by sulforhodamine B assay relative to control; format: functional; conditions: read-out: Activity
# [32] = tested on: ACHN; test: Cytotoxicity against human ACHN cells assessed as cell growth at 80 nM by sulforhodamine B assay relative to control; format: functional; conditions: read-out: Activity; procedure, shortened: as §2
# [33] = tested on: MDA-MB-231; test: Cytotoxicity against human MDA-MB-231 cells assessed as cell growth at 80 uM by sulforhodamine B assay relative to control; format: functional; conditions: read-out: Activity
# [34] = tested on: HOP-92; test: Cytotoxicity against human HOP92 cells assessed as cell growth at 8 uM by sulforhodamine B assay relative to control; format: functional; conditions: read-out: Activity
# [35] = tested on: RPMI-8226; test: Cytotoxicity against human RPMI8226 cells assessed as cell growth at 8 nM by sulforhodamine B assay relative to control; format: functional; conditions: read-out: Activity
# [36] = tested on: OVCAR-4; test: Cytotoxicity against human OVCAR4 cells by sulforhodamine B assay; format: functional; conditions: for TGI: read-out: pTGI (converted); procedure, shortened: as §1
smiles,measurement,setting,value
C/C=C1\NC(=O)[C@H](Cc2ccccc2)NC(=O)[C@@H](C(C)C)NC(=O)[C@@H]([C@@H](C)CC)NC(=O)[C@H](NC(=O)[C@H](NC(=O)[C@H](CCCNCc2ccc(N3CCOCC3)cc2)NC(=O)[C@H]2CCCN2C(=O)[C@H](NC(=O)[C@@H](NC(=O)[C@@H](NC(=O)[C@H](NC(=O)CCCC(C)C)C(C)C)[C@@H](C)O)C(C)C)C(C)C)[C@@H](C)CC)[C@@H](C)OC(=O)[C@H](C(C)C)NC1=O,growth at 0.008 µM,[1],94%
same,growth at 0.8 µM,[2],96%
same,growth at 8 µM,[3],-74%
same,growth at 80 µM,[4],2%
same,GI50,[5],1350 nM
same,TGI,[5],2750 nM
same,growth at 8 µM,[6],-73%
same,GI50,[7],1050 nM
same,TGI,[7],2040 nM
same,GI50,[8]; read-out: GI50,1340 nM
same,TGI,[8]; read-out: TGI,2650 nM
same,GI50,[8]; read-out: pGI50 (converted),1350 nM
same,TGI,[8]; read-out: pTGI (converted),2630 nM
same,Activity,[9],inactive
same,growth at 80 µM,[10],7%
same,growth at 80 µM,[11],-39%
same,growth at 8 µM,[12],-71%
same,growth at 0.008 µM,[13],81%
same,GI50,[14],776 nM
same,TGI,[14],1910 nM
same,growth at 80 µM,[15],-50%
same,growth at 0.008 µM,[16],102%
same,growth at 8 µM,[17],-47%
same,growth at 0.008 µM,[18],99%
same,growth at 0.08 µM,[19],99%
same,growth at 80 µM,[20],13%
same,growth at 0.08 µM,[21],99%
same,growth at 80 µM,[22],-13%
same,GI50,[23],1230 nM
same,LC50,[23],4070 nM
same,TGI,[23],2240 nM
same,GI50,[24],5010 nM
same,LC50,[24],> 75900 nM
same,TGI,[24],33100 nM
same,GI50,[25]; read-out: GI50,152 nM
same,GI50,[25]; read-out: pGI50 (converted),151 nM
same,growth at 0.08 µM,[26],101%
same,growth at 0.008 µM,[27],104%
same,growth at 0.8 µM,[28],64%
same,growth at 0.08 µM,[29],104%
same,growth at 0.08 µM,[30],99%
same,growth at 0.008 µM,[31],118%
same,growth at 0.08 µM,[32],102%
same,growth at 80 µM,[33],-43%
same,growth at 8 µM,[34],-2%
same,growth at 0.008 µM,[35],111%
same,GI50,[36],1230 nM
same,TGI,[36],2820 nM
C/C=C1\NC(=O)[C@H](Cc2ccccc2)NC(=O)[C@@H](C(C)C)NC(=O)[C@@H]([C@@H](C)CC)NC(=O)[C@H](NC(=O)[C@H](NC(=O)[C@H](CCCNCc2ccc(F)c(C)c2)NC(=O)[C@H]2CCCN2C(=O)[C@H](NC(=O)[C@@H](NC(=O)[C@@H](NC(=O)[C@H](NC(=O)CCCC(C)C)C(C)C)[C@@H](C)O)C(C)C)C(C)C)[C@@H](C)CC)[C@@H](C)OC(=O)[C@H](C(C)C)NC1=O,growth at 0.008 µM,[1],101%
same,growth at 0.8 µM,[2],92%
same,growth at 8 µM,[3],-95%
same,growth at 80 µM,[4],2%
same,GI50,[5],1290 nM
same,LC50 (concentration killing 50% of cells),[5],4790 nM
same,TGI,[5],2450 nM
same,growth at 8 µM,[6],-76%
same,GI50,[7],513 nM
same,LC50,[7],3310 nM
same,TGI,[7],1450 nM
same,LC50,[8],5130 nM
same,GI50,[8]; read-out: GI50,1280 nM
same,TGI,[8]; read-out: TGI,2550 nM
same,GI50,[8]; read-out: pGI50 (converted),1290 nM
same,TGI,[8]; read-out: pTGI (converted),2570 nM
same,Activity,[9],inactive
same,growth at 80 µM,[10],9%
same,growth at 80 µM,[11],-14%
same,growth at 8 µM,[12],-77%
same,growth at 0.008 µM,[13],104%
same,GI50,[14],759 nM
same,CC50,[14]; read-out: pLC50 (the source's name) (converted),4370 nM
same,TGI,[14],1820 nM
same,growth at 80 µM,[15],-90%
same,growth at 0.008 µM,[16],98%
same,growth at 8 µM,[17],-81%
same,growth at 0.008 µM,[18],104%
same,growth at 0.08 µM,[19],101%
same,growth at 80 µM,[20],33%
same,growth at 0.08 µM,[21],103%
same,growth at 80 µM,[22],1%
same,GI50,[23],1150 nM
same,LC50,[23],3980 nM
same,TGI,[23],2140 nM
same,GI50,[24],2570 nM
same,LC50,[24],> 75900 nM
same,TGI,[24],35500 nM
same,GI50,[25]; read-out: GI50,135 nM
same,GI50,[25]; read-out: pGI50 (converted),135 nM
same,growth at 0.08 µM,[26],99%
same,growth at 0.008 µM,[27],99%
same,growth at 0.8 µM,[28],55%
same,growth at 0.08 µM,[29],106%
same,growth at 0.08 µM,[30],85%
same,growth at 0.008 µM,[31],112%
same,growth at 0.08 µM,[32],100%
same,growth at 80 µM,[33],-89%
same,growth at 8 µM,[34],-62%
same,growth at 0.008 µM,[35],128%
same,GI50,[36],269 nM
same,TGI,[36],955 nM
